Reference: ChEMBL document CHEMBL2396596, “Anthraquinone derivatives from Rumex plants and endophytic Aspergillus fumigatus and their effects on diabetic nephropathy” (Bioorg Med Chem Lett, 2013)
Active and inactive are the calls of the source. The calls are words filed in the database; no cut-off is given here.

Assays:
[1] = Antidiabetic nephropathic activity in rat HBZY-1 cells assessed as inhibition of high concentration glucose-induced collagen-4 production at 10 uM treated 1 hr before glucose challenge measured after 24 hrs by ELISA; assay type: functional, cell-based
Outline: (§1)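 HBZY-1 rat mesangial cells (passages 3–10) were grown in DMEM with 5.6 mM glucose, 20% FCS and 10 mM HEPES. At 80% confluence they were arrested in 0.5% FCS for 24 h, then pretreated with compound for 1 h and stimulated with high glucose (25 mM) for 24 h. Supernatant IL-6, fibronectin or collagen IV was measured by sandwich ELISA, normalized to total cell protein (BCA), and compared by ANOVA.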

[2] = Cytotoxicity against rat HBZY-1 cells assessed as cell viability at 10 uM after 48 hrs by MTT assay; assay type: cell-based; conditions: hbzy-1, 48 h
Outline: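 Cells were seeded at 10⁴ per well and held in serum-free medium for 24 h. They were exposed to compound at 10 μM, or left without it, for 48 h. MTT (5 mg/mL stock) was added for 4 h at 37 °C, the formazan was dissolved in DMSO, and A570 was read. Values were normalized to control-medium cells.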

[3] = Antidiabetic nephropathic activity in rat HBZY-1 cells assessed as inhibition of high concentration glucose-induced fibronectin production at 10 uM treated 1 hr before glucose challenge measured after 24 hrs by ELISA; assay type: functional, cell-based; outline: as §1
[4] = Antidiabetic nephropathic activity in rat HBZY-1 cells assessed as inhibition of high concentration glucose-induced IL-6 production at 10 uM treated 1 hr before glucose challenge measured after 24 hrs by ELISA; assay type: functional, cell-based; outline: as §1
[5] = Antidiabetic nephropathic activity in rat HBZY-1 cells assessed as inhibition of high concentration glucose-induced IL-6 production at 35 uM treated 1 hr before glucose challenge measured after 24 hrs by ELISA; assay type: functional, cell-based; outline: as §1
[6] = Antidiabetic nephropathic activity in rat HBZY-1 cells assessed as inhibition of high concentration glucose-induced IL-6 production at 88 uM treated 1 hr before glucose challenge measured after 24 hrs by ELISA; assay type: functional, cell-based

Compound	inhibition [1]	Activity [2]	inhibition [3]	inhibition [4]	inhibition [5]	inhibition [6]
COc1cc(O)c2c(c1)[C@@](O)([C@@H]1O[C@H](CO)[C@@H](O)[C@H](O)[C@H]1O)c1cc(C)cc(O)c1C2=O	Active	Non-toxic	Active	Active		
Cc1cc(O[C@@H]2O[C@H](CO)[C@@H](O)[C@H](O)[C@H]2O)c(C(=O)c2c(O)cccc2O)c(C(=O)O)c1	Active	Non-toxic	Active	Active		
Cc1cc(O)c2c(c1)[C@@](O)([C@@H]1O[C@H](CO)[C@@H](O)[C@H](O)[C@H]1O)c1cc(O)cc(O)c1C2=O	Active	Non-toxic	Active			
COC(=O)c1cc(O)cc(OC)c1C(=O)c1c(O)cc(C)cc1OC	Active	Non-toxic	Active	Active		
CC(=O)OC[C@H]1O[C@@H](Oc2cc(O)cc3c2C(=O)c2c(O)cc(C)cc2C3=O)[C@H](O)[C@@H](O)[C@@H]1O				Active		
COc1cc(C)cc2c1C(=O)c1c(O)cc(O)cc1C2=O				Active		
COc1cc(O)c2c(c1)[C@](O)([C@@H]1O[C@H](CO)[C@@H](O)[C@H](O)[C@H]1O)c1cc(C)cc(O)c1C2=O				Active		
Cc1cc(O)c2c(c1)C(=O)c1cc(O)cc(O[C@@H]3O[C@H](CO)[C@@H](O)[C@H](O)[C@H]3O)c1C2=O				Active		
O=C(O)c1cc(O)c2c(c1)C(=O)c1cccc(O)c1C2=O					inactive	Active
O=C1c2cccc(O)c2C(=O)c2c(O)cc(CO)cc21				Active		
COC(=O)c1c(OC)c(O)cc(OC)c1C(=O)c1c(O)cc(C)cc1OC [ASPERFUMIN]	Active	Non-toxic	Active	Active		
Cc1cc(O)c2c(c1)C(=O)c1cccc(O)c1C2=O [CHRYSOPHANOL]	Active	Non-toxic	Active	Active		
Cc1cc(O)c2c(c1)C(=O)c1cc(O)cc(O)c1C2=O [EMODIN]	Active	Non-toxic	Active	Active		
COc1cc(O)c2c(c1)C(=O)c1cc(C)cc(O)c1C2=O [PHYSCION]	Active	Non-toxic	Active	Active		
COc1cc(O)cc2c1C(=O)c1c(O)cc(C)cc1C2=O [QUESTIN]	Active	Non-toxic	Active	Active		
COC(=O)C1=CC(=O)C=C(OC)C12Oc1cc(C)cc(OC)c1C2=O (stereo unspecified) [TRYPACIDIN]	Active	Non-toxic	Active	Active		
